The results in this text go back to ChEMBL document CHEMBL4396879, “Conjugation of Short Peptides to Dibenzodiazepinone-Type Muscarinic Acetylcholine Receptor Ligands Determines M2R Selectivity” (J Med Chem, 2019).

Type in all cases: cell-based
In assay [1] the target is T1, Muscarinic acetylcholine receptor M4 (Homo sapiens, UniProt P08173).
T1 sequence (P08173 whole entry): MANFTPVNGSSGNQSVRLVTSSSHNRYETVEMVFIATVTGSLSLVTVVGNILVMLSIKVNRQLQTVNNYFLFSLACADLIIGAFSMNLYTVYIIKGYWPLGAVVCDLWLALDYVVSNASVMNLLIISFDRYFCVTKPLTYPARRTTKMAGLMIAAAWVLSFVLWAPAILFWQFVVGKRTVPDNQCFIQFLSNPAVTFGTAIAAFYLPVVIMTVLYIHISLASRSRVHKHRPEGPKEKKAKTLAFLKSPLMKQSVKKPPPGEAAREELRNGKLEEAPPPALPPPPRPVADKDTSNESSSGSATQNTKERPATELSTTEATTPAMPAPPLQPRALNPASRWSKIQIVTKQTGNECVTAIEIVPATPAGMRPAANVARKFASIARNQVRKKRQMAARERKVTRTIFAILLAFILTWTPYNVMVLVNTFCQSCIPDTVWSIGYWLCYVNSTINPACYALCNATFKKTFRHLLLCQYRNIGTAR
The assay is described as follows: Displacement of [3H]-NMS from human muscarinic M4 receptor expressed in CHO-K9 cells after 3 hrs by microbeta2 scintillation counting method. In short, it runs like this: (§1)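 [3H]NMS competition binding on intact CHO-hMxR cells in L15 medium with 1% BSA, 3 h at 22 ± 1 °C with gentle shaking. [3H]NMS was 0.2 nM (M1, M2, M3), 0.1 nM (M4) or 0.3 nM (M5). […] Cells were lysed in urea/acetic acid/Triton and counted by liquid scintillation. Ki from Cheng-Prusoff. Triplicates, ≥3 experiments.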
(In general: Displacement assays read how much labelled ligand stays bound in the presence of the test substance.)

In assay [2] the target is Muscarinic acetylcholine receptor M3 (Homo sapiens, UniProt P20309). The assay is described as follows: Displacement of [3H]-NMS from human muscarinic M3 receptor expressed in CHO-K9 cells after 3 hrs by microbeta2 scintillation counting method. In short, it runs like this:
as §1

Assay [3] concerns the target T2, Muscarinic acetylcholine receptor M5 (Homo sapiens, UniProt P08912).
T2 sequence (P08912 whole entry): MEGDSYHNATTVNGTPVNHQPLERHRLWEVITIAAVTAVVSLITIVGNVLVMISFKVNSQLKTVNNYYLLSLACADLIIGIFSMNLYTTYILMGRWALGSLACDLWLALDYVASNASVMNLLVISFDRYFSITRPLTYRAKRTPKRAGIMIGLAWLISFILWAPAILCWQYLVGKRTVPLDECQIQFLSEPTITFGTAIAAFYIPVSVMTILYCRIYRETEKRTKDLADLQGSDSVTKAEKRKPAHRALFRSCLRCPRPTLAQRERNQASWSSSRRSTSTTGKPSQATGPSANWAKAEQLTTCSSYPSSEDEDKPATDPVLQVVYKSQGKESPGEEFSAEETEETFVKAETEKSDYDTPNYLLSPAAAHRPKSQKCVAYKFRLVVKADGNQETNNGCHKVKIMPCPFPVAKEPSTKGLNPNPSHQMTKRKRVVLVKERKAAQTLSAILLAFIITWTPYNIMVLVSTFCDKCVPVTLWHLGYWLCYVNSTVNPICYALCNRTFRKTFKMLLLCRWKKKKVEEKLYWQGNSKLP
The assay is described as follows: Displacement of [3H]-NMS from human muscarinic M5 receptor expressed in CHO-K9 cells after 3 hrs by microbeta2 scintillation counting method. In short, it runs like this:
as §1

In assay [4] the target is T3, Muscarinic acetylcholine receptor M2 (Homo sapiens, UniProt P08172).
T3 sequence (P08172 whole entry): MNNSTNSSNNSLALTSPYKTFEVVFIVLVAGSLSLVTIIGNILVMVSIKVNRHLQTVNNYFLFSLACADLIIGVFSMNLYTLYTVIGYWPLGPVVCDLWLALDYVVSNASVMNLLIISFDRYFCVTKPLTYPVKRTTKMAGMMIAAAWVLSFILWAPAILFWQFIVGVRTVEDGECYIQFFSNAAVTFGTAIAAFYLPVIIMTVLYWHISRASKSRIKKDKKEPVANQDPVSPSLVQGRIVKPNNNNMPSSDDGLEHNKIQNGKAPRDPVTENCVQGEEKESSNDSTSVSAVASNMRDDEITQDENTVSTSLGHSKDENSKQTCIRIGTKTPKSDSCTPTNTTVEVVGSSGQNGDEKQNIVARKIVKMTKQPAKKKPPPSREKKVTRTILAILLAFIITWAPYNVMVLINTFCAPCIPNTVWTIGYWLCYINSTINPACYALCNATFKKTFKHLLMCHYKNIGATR
The assay is described as follows: Displacement of [3H]-NMS from human muscarinic M2 receptor expressed in CHO-K9 cells after 3 hrs by microbeta2 scintillation counting method. In short, it runs like this:
as §1

Assay [5] deals with T4, Muscarinic acetylcholine receptor M1 (Homo sapiens, UniProt P11229).
T4 sequence (P11229 whole entry): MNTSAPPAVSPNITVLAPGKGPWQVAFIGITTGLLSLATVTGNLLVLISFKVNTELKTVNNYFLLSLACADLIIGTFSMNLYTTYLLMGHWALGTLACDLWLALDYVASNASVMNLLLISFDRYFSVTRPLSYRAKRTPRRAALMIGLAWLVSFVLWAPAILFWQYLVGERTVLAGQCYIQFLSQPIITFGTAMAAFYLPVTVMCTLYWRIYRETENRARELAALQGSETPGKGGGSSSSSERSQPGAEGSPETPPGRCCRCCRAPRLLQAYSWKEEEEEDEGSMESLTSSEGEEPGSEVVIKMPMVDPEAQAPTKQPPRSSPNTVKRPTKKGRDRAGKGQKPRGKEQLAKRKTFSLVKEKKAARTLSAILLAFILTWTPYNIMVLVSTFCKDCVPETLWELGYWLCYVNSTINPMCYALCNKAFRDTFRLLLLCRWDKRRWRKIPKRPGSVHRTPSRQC
Put plainly: Displacement of [3H]-NMS from human muscarinic M1 receptor expressed in CHO-K9 cells after 3 hrs by microbeta2 scintillation counting method. In short, it runs like this:
as §1

Assay [6] deals with Muscarinic acetylcholine receptors; M2 & M3 (Homo sapiens) (UniProt P20309+P08172). Put plainly: Selectivity ratio of Ki for human muscarinic M3 receptor expressed in CHO-K9 cells to Ki for human muscarinic M2 receptor expressed in CHO-K9 cells. A digest of the protocol: (§2)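 Ratio of mean Ki values. Each Ki came from an individual [3H]NMS competition experiment at the given CHO-hMxR subtype, converting IC50 to Ki by Cheng-Prusoff before averaging.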
Sequence of Muscarinic acetylcholine receptors; M2 & M3 (Homo sapiens) (P20309 whole entry, looked up, one chain of several): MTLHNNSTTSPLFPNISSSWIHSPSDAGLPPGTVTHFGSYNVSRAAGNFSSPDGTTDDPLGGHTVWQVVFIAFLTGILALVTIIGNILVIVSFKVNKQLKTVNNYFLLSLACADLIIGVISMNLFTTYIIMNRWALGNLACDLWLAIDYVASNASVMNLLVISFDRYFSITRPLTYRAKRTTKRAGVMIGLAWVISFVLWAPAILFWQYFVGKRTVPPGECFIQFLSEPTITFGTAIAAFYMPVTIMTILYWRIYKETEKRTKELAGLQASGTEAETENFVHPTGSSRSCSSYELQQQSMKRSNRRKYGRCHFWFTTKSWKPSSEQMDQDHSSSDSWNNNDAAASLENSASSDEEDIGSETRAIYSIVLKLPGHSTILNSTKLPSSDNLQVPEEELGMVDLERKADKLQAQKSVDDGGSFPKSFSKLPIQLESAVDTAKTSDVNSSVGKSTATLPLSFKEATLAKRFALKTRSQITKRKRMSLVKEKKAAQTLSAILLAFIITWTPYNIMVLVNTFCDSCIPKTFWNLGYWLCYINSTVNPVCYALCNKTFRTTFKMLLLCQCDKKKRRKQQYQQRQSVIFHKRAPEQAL

Assay [7] has as its target Muscarinic acetylcholine receptor M2 and M4 (Homo sapiens) (UniProt P08173+P08172). Put plainly: Selectivity ratio of Ki for human muscarinic M4 receptor expressed in CHO-K9 cells to Ki for human muscarinic M2 receptor expressed in CHO-K9 cells. A digest of the protocol: as §2
Assay [8] concerns the target Muscarinic acetylcholine receptor M2 and M5 (Homo sapiens) (UniProt P08172+P08912). Put plainly: Selectivity ratio of Ki for human muscarinic M5 receptor expressed in CHO-K9 cells to Ki for human muscarinic M2 receptor expressed in CHO-K9 cells. In short, it runs like this: as §2
For assay [9], the target named is Muscarinic acetylcholine receptors; M1 & M2 (Homo sapiens) (UniProt P11229+P08172). Put plainly: Selectivity ratio of Ki for human muscarinic M1 receptor expressed in CHO-K9 cells to Ki for human muscarinic M2 receptor expressed in CHO-K9 cells. A digest of the protocol:
as §2

Molecules are shown by their SMILES. Some results are limits rather than exact numbers.

As usually defined, the Ki is the equilibrium dissociation constant of an inhibitor or competing ligand from its target. A lower Ki goes with tighter binding.

Sequence of Muscarinic acetylcholine receptor M3 (P20309 whole entry): as the sequence (P20309 whole entry, looked up, one chain of several) above

As to `CC(=O)N[C@@H](CCCNC(=N)N)C(=O)N[C@@H](CCCNC(=N)N)C(=O)NCCCCC1CCN(CC(=O)N2c3ccccc3NC(=O)c3ccccc32)CC1`, the Ki is 29.5 nM in assay [1]; 955 nM in [2]; 162 nM in assay [3]; 1.7 nM in [4]; 20 nM in assay [5]. The Ratio Ki was 710 in assay [6], 19 in assay [7], 97 in assay [8] and 12 in assay [9].
As to `CC(=O)N[C@@H](CCC(N)=O)C(=O)N[C@@H](C)C(=O)N[C@@H](CC(C)C)C(=O)NCCCCC1CCN(CC(=O)N2c3ccccc3NC(=O)c3ccccc32)CC1`, the Ki was 417 nM in assay [1]; more than 10000 nM in [2]; 1200 nM in assay [3]; 240 nM in assay [4]; 537 nM in assay [5]. The Ratio Ki in assay [6] is more than 36; in assay [7], 1.7; in assay [8], 4.4; in assay [9], 2.2.
As for `CC(=O)N[C@@H](CCCCN)C(=O)N[C@@H](Cc1ccc(O)cc1)C(=O)NCCCCC1CCN(CC(=O)N2c3ccccc3NC(=O)c3ccccc32)CC1`, the inhibition constant (Ki) in assay [1] is 10.7 nM; in [2], 1620 nM; in assay [3], 74.1 nM; in assay [4], 1.82 nM; in [5], 30.2 nM. Further, the Ratio Ki came to 720 in [6], 5.9 in [7], 43 in [8] and 17 in assay [9].
Take `CC(=O)N[C@@H](Cc1ccc(O)cc1)C(=O)N[C@@H](C)C(=O)N[C@@H](CCCCN)C(=O)NCCN1CCN(CCCCC2CCN(CC(=O)N3c4ccccc4NC(=O)c4ccccc43)CC2)CC1`: the inhibition constant (Ki) is 3.24 nM in assay [1]; 28.2 nM in assay [2]; 29.5 nM in [3]; 0.115 nM in assay [4]; 2.34 nM in assay [5]. Further, the Ratio Ki in assay [6] worked out at 290; in assay [7], 28; in assay [8], 260; in assay [9] it was 22.
For `CC(=O)N[C@@H](CCC(N)=O)C(=O)N[C@@H](CC(C)C)C(=O)NCCN1CCN(CCCCC2CCN(CC(=O)N3c4ccccc4NC(=O)c4ccccc43)CC2)CC1`, the Ki was 1.2 nM in [1]; 61.7 nM in [2]; 295 nM in assay [3]; 0.24 nM in assay [4]; 2.4 nM in [5]. Moreover, the Ratio Ki stood at 270 in assay [6], 5.4 in [7], 1300 in [8] and 9.6 in [9].
Consider `CCC(=O)NCCCCC1CCN(CC(=O)N2c3ccccc3NC(=O)c3ccccc32)CC1`, for which the Ki in [1] is 209 nM; in assay [2] it was 5370 nM; in assay [3] it was 7080 nM; in assay [4], 79.4 nM; in [5], 85.1 nM. Further, the Ratio Ki in assay [6] is 69; in assay [7], 2.7; in [8], 98; in assay [9] it was 1.1.
For the molecule `CC(=O)N[C@@H](Cc1c[nH]c2ccccc12)C(=O)N[C@@H](Cc1ccc(O)cc1)C(=O)NCCCCC1CCN(CC(=O)N2c3ccccc3NC(=O)c3ccccc32)CC1`, the Ki in [1] is 93.3 nM; in [2] it was 1580 nM; in [3], 58.9 nM; in assay [4], 33.1 nM; in assay [5], 155 nM. Further, the Ratio Ki was 46 in assay [6], 2.8 in [7], 1.8 in assay [8] and 5 in [9].
Consider `CC(=O)N[C@@H](Cc1c[nH]c2ccccc12)C(=O)N[C@@H](Cc1ccc(O)cc1)C(=O)NCCN1CCN(CCCCC2CCN(CC(=O)N3c4ccccc4NC(=O)c4ccccc43)CC2)CC1`, for which the Ki in assay [1] was 1.07 nM; in assay [2], 13.5 nM; in assay [3] it was 38.9 nM; in [4] it was 0.148 nM; in assay [5] it was 0.871 nM. In addition, the Ratio Ki in assay [6] is 79; in assay [7] it was 7; in assay [8] it was 220; in [9] it was 6.3.
Regarding `CC(=O)N[C@@H](CCC(N)=O)C(=O)N[C@@H](CC(C)C)C(=O)NCCCCC1CCN(CC(=O)N2c3ccccc3NC(=O)c3ccccc32)CC1`, the inhibition constant (Ki) in [1] is 1070 nM; in [2], more than 10000 nM; in [3] it was 1510 nM; in assay [4], 309 nM; in assay [5], 1050 nM. Moreover, the Ratio Ki was more than 27 in [6], 3.6 in assay [7], 4.9 in assay [8] and 3.4 in [9].
In the case of `CC(=O)N[C@@H](CCCCN)C(=O)N[C@@H](C)C(=O)N[C@@H](Cc1ccc(O)cc1)C(=O)NCCN1CCN(CCCCC2CCN(CC(=O)N3c4ccccc4NC(=O)c4ccccc43)CC2)CC1`, the Ki in assay [1] is 1.26 nM; in [2], 44.7 nM; in assay [3], 95.5 nM; in [4], 0.174 nM; in assay [5] it was 1.26 nM. Besides, the Ratio Ki in assay [6] stood at 240; in assay [7], 8.1; in assay [8] it was 560; in assay [9], 8.3.
Take `CCC(=O)NCc1cc(C(=O)NCCN2CCC(N3CCC(n4c(=O)[nH]c5ccccc54)CC3)CC2)cc(C(=O)NCCN2CCN(CCCCC3CCN(CC(=O)N4c5ccccc5NC(=O)c5ccccc54)CC3)CC2)c1`: the Ratio Ki worked out at 78 in assay [6], 7.4 in assay [7], 300 in assay [8] and 7.6 in assay [9].
